Experimental data as given in ChEMBL document CHEMBL1149837, “Isothiocyanate sesquiterpenes from a sponge of the genus axinyssa” (2008).
The source made the active and inactive calls. The calls are words filed in the database; no cut-off is given here.

What was measured:
[1] = tested on: MDA-MB-231; assay: Cytotoxicity against human MDA-MB-231 cells by SRB assay; format: functional
How it was run: (§1)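 SRB colorimetric assay of cell growth and viability, adapted from a published method, in human tumour lines MDA-MB-231 (breast adenocarcinoma), A-549 (lung adenocarcinoma) and HT-29 (colon adenocarcinoma). The highest concentration tested was 10 µg/mL. Read-outs were GI50 and TGI, both in µM.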

[2] = tested on: A549; assay: Cytotoxicity against human A549 cells by SRB assay; format: functional; how it was run: as §1
[3] = tested on: HT-29; assay: Cytotoxicity against human HT29 cells by SRB assay; format: functional; how it was run: as §1
[4] = tested on: MDA-MB-231; assay: Cytotoxicity against human MDA-MB-231 cells at 10ug/ml by SRB assay; format: functional, cell-based; how it was run: as §1
[5] = tested on: HT-29; assay: Cytotoxicity against human HT29 cells at 10ug/ml by SRB assay; format: functional, cell-based; how it was run: as §1
[6] = tested on: A549; assay: Cytotoxicity against human A549 cells at 10ug/ml by SRB assay; format: functional, cell-based; how it was run: as §1

Compound | GI50 [1] [µM] | TGI [1] [µM] | GI50 [2] [µM] | TGI [2] [µM] | GI50 [3] [µM] | TGI [3] [µM] | Activity [4] | Activity [5] | Activity [6]
CC(C)[C@@H]1CC[C@](C)(N=C=S)[C@@H]2CC[C@@](C)(O)C=C12 [AXINISOTHIOCYANATE J] | 10.4 | 14.3 | 11.8 | 19 | 11.8 | 14 | – | – | –
CC(C)[C@@H]1CC[C@](C)(N=C=S)[C@]2(O)CC[C@@](C)(O)C=C12 | – | – | – | – | – | – | inactive | inactive | inactive
CC(C)[C@@]1(OO)CC[C@](C)(N=C=S)[C@@H]2CC[C@@](C)(O)C=C21 | – | – | – | – | – | – | inactive | inactive | inactive
CC1=C[C@@H]2[C@@H](C(C)C)CC[C@@](C)(N=C=S)[C@@H]2CC1=O [AXINISOTHIOCYANATE L] | – | – | 31.4 | – | 31.4 | – | – | – | –
